From ChEMBL document CHEMBL5257128, “Design, synthesis and biological evaluation of covalent peptidomimetic 3CL protease inhibitors containing nitrile moiety” (Bioorg Med Chem, 2023) come the findings set out here.

The target in data set [1] is Replicase polyprotein 1ab (Severe acute respiratory syndrome coronavirus 2, UniProt P0DTD1). Briefly: Inhibition of full length SARS-CoV-2 3CL protease expressed in Escherichia coli BL21 (DE3) using Dacyl-KTSAVLQSGFRKME-Edans fluorogenic peptide as substrate pre-incubated for 10 mins followed by substrate addition by FRET assay.
Data set [2] is described as follows: Half life in mouse at 10 mg/kg, iv by LC-MS/MS analysis. The format is ADME, organism-based. The following applies: in vivo.
Data set [3] can be described thus: Cmax in mouse at 10 mg/kg, iv by LC-MS/MS analysis. The format is ADME, organism-based. Set-up: dose 10 mg/kg, route iv. The following applies: in vivo.
For another data set, the system named is Vero C1008. Briefly: Cytotoxicity against African green monkey Vero E6 cells assessed as reduction in cell viability measured after 24 hrs by CCK8 assay. Type of data set: toxicity, cell-based. The following applies: chlorocebus sabaeus, vero c1008, 24 h. In general terms: Tetrazolium dyes change colour on reduction, which living cells bring about.
Data set [4] in a line: Metabolic stability in mouse liver microsomes assessed as half life in presence of NADPH incubated upto 45 mins by LC/MS analysis. The format is ADME, Microsome. Particulars: 0.75 h. Put shortly: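 Mouse liver microsomes at 0.5 mg/mL final protein in K/Mg buffer, preincubated 5 min at 37 °C. Reaction started with NADPH (6 mM stock) and sampled at 0, 5, 15, 30 and 45 min. Each sample was quenched with acetonitrile containing internal standard, centrifuged, diluted with water, and analysed by LC/MS for remaining parent.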
In general terms: Liver microsomes are a subcellular fraction often used to study metabolism.

Data set [5] in a line: Observed MRTinfinity in mouse at 20 mg/kg, po by LC-MS/MS analysis. The format is ADME, organism-based. Particulars: in vivo.
Data set [6] can be described thus: Tmax in mouse at 20 mg/kg, po by LC-MS/MS analysis. The format is ADME, organism-based. Particulars: in vivo.
Data set [7] can be described thus: Observed AUCinfinity in mouse at 10 mg/kg, iv by LC-MS/MS analysis. Further details: dose 10 mg/kg, route iv. The format is ADME, organism-based. Particulars: in vivo.
Data set [8] can be described thus: Observed AUCinfinity in mouse at 20 mg/kg, po by LC-MS/MS analysis. The format is ADME, organism-based. Set-up: dose 20 mg/kg, route po. The following applies: in vivo.
A short description of data set [9]: Tmax in mouse at 10 mg/kg, iv by LC-MS/MS analysis. The format is ADME, organism-based. The following applies: in vivo.
Data set [10] is described as follows: Cmax in mouse at 20 mg/kg, po by LC-MS/MS analysis. Type of data set: ADME, organism-based. Set-up: dose 20 mg/kg, route po. The following applies: in vivo.
A short description of data set [11]: Metabolic stability in human liver microsomes assessed as half life in presence of NADPH incubated upto 45 mins by LC/MS analysis. The format is ADME, Microsome. Particulars: 0.75 h. The gist of the method: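 Human or mouse liver microsomes, final protein 0.5 mg/mL, in K/Mg buffer. Compound was added from a 1.5 µM spiking solution containing 0.75 mg/mL microsomes, then preincubated 5 min at 37 °C. The reaction was started with NADPH (6 mM stock) and sampled at 0, 5, 15, 30 and 45 min. Samples were quenched with acetonitrile containing internal standard, centrifuged, and the supernatant analysed by LC/MS.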

Data set [12] can be described thus: Selectivity Index, ratio of CC50 for African green monkey Vero E6 cells to EC50 for antiviral activity against SARS-CoV-2 infected in African green monkey Vero E6. The format is toxicity, Vero C1008. Particulars: read-out: Ratio CC50/EC50.
A short description of data set [13]: AUClast in mouse at 20 mg/kg, po by LC-MS/MS analysis. The format is ADME, organism-based. Set-up: dose 20 mg/kg, route po. The following applies: in vivo.
The nature of data set [14]: Observed volume of distribution at steady state in mouse at 10 mg/kg, iv by LC-MS/MS analysis. Type of data set: ADME, organism-based. Particulars: in vivo.
Data set [15] is described as follows: Half life in mouse at 20 mg/kg, po by LC-MS/MS analysis. The following applies: in vivo. Type of data set: ADME, organism-based.
Data set [16] is described as follows: Oral bioavailability in mouse at 20 mg/kg by LC-MS/MS analysis. Type of data set: ADME, organism-based. Particulars: in vivo.
A short description of data set [17]: AUClast in mouse at 10 mg/kg, iv by LC-MS/MS analysis. The following applies: in vivo. Type of data set: ADME, organism-based. Set-up: dose 10 mg/kg, route iv.
The next data set deals with SARS-CoV-2. Briefly: Antiviral activity against SARS-CoV-2 infected in African green monkey Vero E6 cells pre-incubated for 1 hr followed by viral infection measured after 2 hrs by qRT-PCR analysis. The following applies: Severe acute respiratory syndrome coronavirus 2, Vero C1008. Type of data set: functional, organism-based.
A short description of data set [18]: Observed MRTinfinity in mouse at 10 mg/kg, iv by LC-MS/MS analysis. The format is ADME, organism-based. The following applies: in vivo.

Bounds are passed on as bounds.

Take `CC(C)(C)[C@H](NC(=O)C(F)(F)F)C(=O)N1CC2(CC2)C[C@H]1C(=O)N[C@H](C#N)C[C@@H]1CCNC1=O`: the IC50 (commonly the point on the concentration scale where inhibition reaches its midpoint) in data set [1] amounted to 0.0368 µM.

On to `CC(C)(C)[C@H](NS(=O)(=O)C1CC1)C(=O)N1C[C@H]2[C@@H]([C@H]1C(=O)N[C@H](C#N)C[C@@H]1CCNC1=O)C2(C)C`, for which the IC50 in data set [1] was found to be 0.0228 µM.

As for `CC(C)(C)[C@H](NS(=O)(=O)C(F)(F)F)C(=O)N1C[C@H]2[C@@H]([C@H]1C(=O)N[C@H](C#N)C[C@@H]1CCNC1=O)C2(C)C`, the t1/2 came to 21 min in data set [2], 97.89 min in [4], 652.17 min in [11] and 42.6 min in data set [15]. Also, the values for the Cmax in [3] and in data set [10] were 10500 ng/mL and 2052.36 ng/mL, respectively. In addition, the CC50 (usually the concentration giving 50% cytotoxicity) with Vero C1008 was above 200 µM. For the same compound, the MRT (usually a mean duration of stay, worked out from the concentration-time curve) is 48 min in [5] and 17.4 min in [18]. For the same compound, the Tmax – broadly, the time at which the peak concentration occurs – in data set [6] was 30 min; in [9] it was 4.8 min. In addition, the AUC (commonly the area under the concentration-time curve, a measure of exposure) in data set [7] turned out to be 4120.05 ng·h/mL; in data set [8], 1904.9 ng·h/mL. In addition, the IC50 in data set [1] was 0.0224 µM. The selectivity ratio in data set [12] was above 1500. The AUClast in [13] turned out to be 1901.84 ng·h/mL; in data set [17], 4118.55 ng·h/mL. Also, the Vd in data set [14] (read-out: Vdss) was determined as 0.69 L/kg. For the same compound, the F in data set [16] is 23.09%. It took 0.17 µM to reach a half-maximal effect with SARS-CoV-2 (EC50).

For `CC(C)(C)[C@H](NC(=O)C(F)(F)F)C(=O)N1C[C@H]2[C@@H]([C@H]1C(=O)N[C@H](C#N)C[C@@H]1CCNC1=O)C2(C)C`, the Cmax (usually the maximum level reached in the sampled fluid or tissue) is 9630 ng/mL in data set [3] and 2521.64 ng/mL in data set [10]. For the same compound, the values for the t1/2 in [4] and in data set [11] were 4.64 min and 37.93 min, respectively. Further, the MRT worked out at 51 min in data set [5] and 23.4 min in data set [18]. For the same compound, the AUC in data set [7] was determined as 3361.32 ng·h/mL; in [8], 2311.94 ng·h/mL. In addition, the Tmax in data set [9] is 4.98 min. For the same compound, the results for the AUClast in data set [13] and in [17] were 2308.32 ng·h/mL and 3336.46 ng·h/mL, respectively. Besides, the Vdss (commonly a proportionality between amount in the body and measured concentration, not a real space) in data set [14] (iv, 10 mg/kg) was 1.18 L/kg. Besides, the F in data set [16] stood at 34.59%. Moreover, the EC50 (in general, the concentration giving half of the maximal effect) in the data set with SARS-CoV-2 stood at 0.58 µM.

Take `CC(C)(C)[C@H](NC(=O)C(F)(F)F)C(=O)N1[C@@H]2CC[C@@H](C2)[C@H]1C(=O)N[C@H](C#N)C[C@@H]1CCNC1=O`: in data set [1], the midpoint of inhibition, the IC50, lay at 0.0546 µM.
